Reference: ChEMBL document CHEMBL1143542, “Structure-activity relationships of bivalent aminoglycosides and evaluation of their microbiological activities” (2005)
Values after ≈ are worked out from the molar mass of the structure shown.

Legend:
Pseudomonas aeruginosa [1] = experiment: Susceptibility testing against Pseudomonas aeruginosa PAE_NUH07; R=Resistant; assay type: functional, organism-based
Procedure, shortened: (§1)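 Disk diffusion susceptibility profiling of P. aeruginosa reference and clinical isolates against empirically used antipseudomonal antibiotics. Each isolate was categorised as susceptible, intermediate or resistant.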

Pseudomonas aeruginosa [2] = experiment: Susceptibility testing against Pseudomonas aeruginosa ATCC 27853; S=Susceptible; assay type: functional, organism-based
Procedure, shortened: (§2)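 Disk diffusion susceptibility profiling against a panel of empirically used antipseudomonal antibiotics. Each strain was categorised as susceptible (S) or intermediate (I).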

Pseudomonas aeruginosa [3] = experiment: Susceptibility testing against Pseudomonas aeruginosa PAE_NUH01; R=Resistant; assay type: functional, organism-based; procedure, shortened: as §1
Pseudomonas aeruginosa [4] = experiment: Susceptibility testing against Pseudomonas aeruginosa PAE_NUH20; S=Susceptible; assay type: functional, organism-based; procedure, shortened: as §2
Pseudomonas aeruginosa [5] = experiment: Susceptibility testing against Pseudomonas aeruginosa PAE_NUH21; S=Susceptible; assay type: functional, organism-based; procedure, shortened: as §2
Pseudomonas aeruginosa [6] = experiment: Susceptibility testing against Pseudomonas aeruginosa PAE_NUH02; R=Resistant; assay type: functional, organism-based; procedure, shortened: as §1
Pseudomonas aeruginosa [7] = experiment: Susceptibility testing against Pseudomonas aeruginosa PAE_NUH25; S=Susceptible; assay type: functional, organism-based; procedure, shortened: as §2
Pseudomonas aeruginosa [8] = experiment: Susceptibility testing against Pseudomonas aeruginosa PAE_NUH04; R=Resistant; assay type: functional, organism-based; procedure, shortened: as §1
Pseudomonas aeruginosa [9] = experiment: Susceptibility testing against Pseudomonas aeruginosa PAE_NUH03; R=Resistant; assay type: functional, organism-based; procedure, shortened: as §1
Pseudomonas aeruginosa [10] = experiment: Susceptibility testing against Pseudomonas aeruginosa PAE_NUH17; S=Susceptible; assay type: functional, organism-based; procedure, shortened: as §2
Pseudomonas aeruginosa [11] = experiment: Susceptibility testing against Pseudomonas aeruginosa PAE_NUH05; R=Resistant; assay type: functional, organism-based; procedure, shortened: as §1
Pseudomonas aeruginosa [12] = experiment: Susceptibility testing against Pseudomonas aeruginosa PAE_NUH19; S=Susceptible; assay type: functional, organism-based; procedure, shortened: as §2
Pseudomonas aeruginosa [13] = experiment: Susceptibility testing against Pseudomonas aeruginosa PAE_NUH22; S=Susceptible; assay type: functional, organism-based; procedure, shortened: as §2
Pseudomonas aeruginosa [14] = experiment: Susceptibility testing against Pseudomonas aeruginosa PAE_NUH06; R=Resistant; assay type: functional, organism-based; procedure, shortened: as §1
Pseudomonas aeruginosa [15] = experiment: Susceptibility testing against Pseudomonas aeruginosa PAE_NUH24; S=Susceptible; assay type: functional, organism-based; procedure, shortened: as §2
Pseudomonas aeruginosa [16] = experiment: Susceptibility testing against Pseudomonas aeruginosa PAE_NUH23; S=Susceptible; assay type: functional, organism-based; procedure, shortened: as §2
Pseudomonas aeruginosa [17] = experiment: Susceptibility testing against Pseudomonas aeruginosa PAE_NUH18; S=Susceptible; assay type: functional, organism-based; procedure, shortened: as §2
Enterococcus faecalis = experiment: In vitro minimum inhibitory concentration against Enterococcus faecalis 29212; assay type: functional
Procedure, shortened: (§3)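 Broth microdilution following CLSI M100-S12. Stocks were 10 mg/mL in water, diluted in Mueller–Hinton broth to a top level of 128, then serially 2-fold in plates. Bacteria in cation-adjusted Mueller–Hinton broth were mixed 1:1 with drug and incubated 16–20 h at 35 °C. MIC was the lowest concentration with no visible growth. Run in duplicate with no-antibiotic and no-inoculum (sterility) controls.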

Staphylococcus aureus [18] = experiment: In vitro minimum inhibitory concentration against Staphylococcus aureus MRSA 3359; assay type: functional; procedure, shortened: as §3
Pseudomonas aeruginosa [19] = experiment: In vitro minimum inhibitory concentration against Pseudomonas aeruginosa ATCC 27853; assay type: functional; procedure, shortened: as §3
Staphylococcus aureus [20] = experiment: In vitro minimum inhibitory concentration against Staphylococcus aureus ATCC 29213; assay type: functional; procedure, shortened: as §3
Pseudomonas aeruginosa [21] = experiment: In vitro minimum inhibitory concentration against Pseudomonas aeruginosa PAO-1 Minimum inhibitory concentration against Pseudomonas aeruginosa PAO-1; assay type: functional; procedure, shortened: as §3
Escherichia coli = experiment: In vitro minimum inhibitory concentration against Escherichia coli ATCC 25922; assay type: functional; procedure, shortened: as §3
Pseudomonas aeruginosa [22] = experiment: In vitro minimum inhibitory concentration against Pseudomonas aeruginosa PAO-1; assay type: functional; procedure, shortened: as §3

| MIC (Enterococcus faecalis) [µg/mL] | MIC (Staphylococcus aureus [18]) [µg/mL] | MIC (Pseudomonas aeruginosa [19]) [µg/mL] | MIC (Staphylococcus aureus [20]) [µg/mL] | MIC (Pseudomonas aeruginosa [21]) [µg/mL] | MIC (Escherichia coli) [µg/mL] | MIC (Pseudomonas aeruginosa [22]) [µg/mL] | SMILES | further results |
| --- | --- | --- | --- | --- | --- | --- | --- | --- |
|  |  |  |  |  |  |  | O=C(O)c1cn(C2CC2)c2cc(N3CCNCC3)c(F)cc2c1=O | Activity (Pseudomonas aeruginosa [1]): Resistant; Activity (Pseudomonas aeruginosa [2]): Susceptible; Activity (Pseudomonas aeruginosa [3]): Resistant; Activity (Pseudomonas aeruginosa [4]): Susceptible; Activity (Pseudomonas aeruginosa [5]): Susceptible; Activity (Pseudomonas aeruginosa [6]): Resistant; Activity (Pseudomonas aeruginosa [7]): Susceptible; Activity (Pseudomonas aeruginosa [8]): Resistant; Activity (Pseudomonas aeruginosa [9]): Resistant; Activity (Pseudomonas aeruginosa [10]): Susceptible; Activity (Pseudomonas aeruginosa [11]): Resistant; Activity (Pseudomonas aeruginosa [12]): Susceptible; Activity (Pseudomonas aeruginosa [13]): Susceptible; Activity (Pseudomonas aeruginosa [14]): Resistant; Activity (Pseudomonas aeruginosa [15]): Susceptible; Activity (Pseudomonas aeruginosa [16]): Susceptible; Activity (Pseudomonas aeruginosa [17]): Susceptible |
| > 50 | 32 (≈ 37.3 µM) | 16 (≈ 18.7 µM) | 2 (≈ 2.33 µM) | 16 (≈ 18.7 µM) | 16 (≈ 18.7 µM) |  | CN(CCCCN(C)C[C@@H](O)CO[C@@H]1[C@@H](O)[C@H](N)C[C@H](N)[C@H]1O[C@H]1O[C@H](CN)[C@@H](O)C[C@H]1N)C[C@H](O)CO[C@@H]1[C@@H](O)[C@H](N)C[C@H](N)[C@H]1O[C@H]1O[C@H](CN)[C@@H](O)[C@H](O)[C@H]1N |  |
| > 50 | > 50 | 12.5 (≈ 14.6 µM) | 12.5 (≈ 14.6 µM) |  | 50 (≈ 58.3 µM) | 50 (≈ 58.3 µM) | NC[C@H]1O[C@H](O[C@H]2[C@H](OC[C@H](O)CN3CCCN(C[C@@H](O)CO[C@@H]4[C@@H](O)[C@H](N)C[C@H](N)[C@H]4O[C@H]4O[C@H](CN)[C@@H](O)[C@H](O)[C@H]4N)CC3)[C@@H](O)[C@H](N)C[C@@H]2N)[C@H](N)[C@@H](O)[C@@H]1O |  |
| > 50 | 50 (≈ 56.4 µM) | 6.3 (≈ 7.1 µM) | 3.1 (≈ 3.49 µM) |  | 12.5 (≈ 14.1 µM) | 6.3 (≈ 7.1 µM) | CCN(CCCN(CC)C[C@@H](O)CO[C@@H]1[C@@H](O)[C@H](N)C[C@H](N)[C@H]1O[C@H]1O[C@H](CN)[C@@H](O)[C@H](O)[C@H]1N)C[C@@H](O)CO[C@@H]1[C@@H](O)[C@H](N)C[C@H](N)[C@H]1O[C@H]1O[C@H](CN)[C@@H](O)[C@H](O)[C@H]1N |  |
| > 50 | > 50 | > 50 | > 50 | > 50 | > 50 |  | NC[C@H]1O[C@H](O[C@H]2[C@H](OC[C@H](O)CNCCCNCCNC[C@@H](O)CO[C@@H]3[C@@H](O)[C@H](N)C[C@H](N)[C@H]3O[C@H]3O[C@H](CN)[C@@H](O)[C@H](O)[C@H]3N)[C@@H](O)[C@H](N)C[C@@H]2N)[C@H](N)[C@@H](O)[C@@H]1O |  |
| > 50 | > 50 | 12.5 (≈ 14.6 µM) | 12.5 (≈ 14.6 µM) |  | > 50 | 50 (≈ 58.5 µM) | NC[C@H]1O[C@H](O[C@H]2[C@H](OC[C@H](O)CN3CC4CC3CN4C[C@@H](O)CO[C@@H]3[C@@H](O)[C@H](N)C[C@H](N)[C@H]3O[C@H]3O[C@H](CN)[C@@H](O)[C@H](O)[C@H]3N)[C@@H](O)[C@H](N)C[C@@H]2N)[C@H](N)[C@@H](O)[C@@H]1O |  |
| 32 (≈ 38.1 µM) | 16 (≈ 19.1 µM) | 2 (≈ 2.38 µM) | 0.5 (≈ 0.596 µM) | 2 (≈ 2.38 µM) | 4 (≈ 4.77 µM) |  | NC[C@@H]1C[C@H](O)[C@@H](N)[C@H](O[C@H]2[C@H](O)[C@@H](OC[C@@H](O)CN[C@H]3CC[C@H](NC[C@@H](O)CO[C@@H]4[C@@H](O)[C@H](O[C@H]5O[C@H](CN)[C@@H](O)C[C@H]5N)[C@@H](N)C[C@H]4N)CC3)[C@H](N)C[C@@H]2N)O1 |  |
| > 50 | > 50 | 25 (≈ 29.7 µM) | 12.5 (≈ 14.8 µM) |  | 25 (≈ 29.7 µM) | 25 (≈ 29.7 µM) | NC[C@H]1O[C@H](O[C@H]2[C@H](OC[C@H](O)CN3CCN(C[C@@H](O)CO[C@@H]4[C@@H](O)[C@H](N)C[C@H](N)[C@H]4O[C@H]4O[C@H](CN)[C@@H](O)[C@H](O)[C@H]4N)CC3)[C@@H](O)[C@H](N)C[C@@H]2N)[C@H](N)[C@@H](O)[C@@H]1O |  |
| 32 (≈ 38.6 µM) | 16 (≈ 19.3 µM) | 4 (≈ 4.83 µM) | 2 (≈ 2.41 µM) | 4 (≈ 4.83 µM) | 16 (≈ 19.3 µM) |  | NC[C@H]1O[C@H](O[C@H]2[C@H](OC[C@@H](O)CNCCCCNC[C@@H](O)CO[C@@H]3[C@@H](O)[C@H](N)C[C@H](N)[C@H]3O[C@H]3O[C@H](CN)[C@@H](O)C[C@H]3N)[C@@H](O)[C@H](N)C[C@@H]2N)[C@H](N)[C@@H](O)[C@@H]1O |  |
